The text below walks through data of ChEMBL document CHEMBL4033612, “The Bibenzyl Canniprene Inhibits the Production of Pro-Inflammatory Eicosanoids and Selectively Accumulates in Some Cannabis sativa Strains” (J Nat Prod, 2017).

Structures are written as SMILES. Calls of active or inactive are those of the source. The calls are words filed in the database; no cut-off is given here.

The target of experiment [1] is T1, Polyunsaturated fatty acid 5-lipoxygenase (Homo sapiens) (UniProt P09917).
T1 sequence (whole entry): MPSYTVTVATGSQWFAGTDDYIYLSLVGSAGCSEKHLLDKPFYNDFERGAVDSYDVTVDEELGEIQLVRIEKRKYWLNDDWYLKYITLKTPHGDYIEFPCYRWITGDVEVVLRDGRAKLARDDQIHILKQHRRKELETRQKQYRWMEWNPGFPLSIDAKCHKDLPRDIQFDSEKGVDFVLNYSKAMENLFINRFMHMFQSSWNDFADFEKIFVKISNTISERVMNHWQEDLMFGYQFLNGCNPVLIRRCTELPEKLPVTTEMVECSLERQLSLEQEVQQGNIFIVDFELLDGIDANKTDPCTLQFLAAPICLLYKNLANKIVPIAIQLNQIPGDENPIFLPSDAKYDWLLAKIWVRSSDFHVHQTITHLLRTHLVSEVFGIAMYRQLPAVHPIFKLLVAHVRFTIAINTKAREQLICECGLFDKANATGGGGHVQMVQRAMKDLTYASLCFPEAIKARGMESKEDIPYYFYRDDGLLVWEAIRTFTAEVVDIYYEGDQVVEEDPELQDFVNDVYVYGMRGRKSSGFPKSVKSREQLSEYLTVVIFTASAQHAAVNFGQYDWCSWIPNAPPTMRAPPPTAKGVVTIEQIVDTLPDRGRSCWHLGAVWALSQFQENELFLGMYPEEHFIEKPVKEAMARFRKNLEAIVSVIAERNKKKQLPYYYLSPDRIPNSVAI
The experiment in a line: (§1) Inhibition of human recombinant 5-lipoxygenase expressed in Escherichia coli MV1190 pre-incubated for 10 mins before arachidonic acid substrate addition and measured after 10 mins by RP-HPLC method. In outline:
(§2)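 5-LO expressed at 27 °C in transformed E. coli, lysed, sonicated, spun at 40000g; supernatant partially purified on ATP-agarose and used at once. Enzyme diluted in ice-cold PBS with 1 mM EDTA and 1 mM ATP, preincubated with compound 10 min at 4 °C, warmed 30 s at 37 °C. Reaction started with 2 mM CaCl2 plus 20 μM AA, 10 min at 37 °C, stopped with methanol. Products analysed by RP-HPLC. IC50 by linear interpolation around 50% activity.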

In experiment [2] the target is T2, Polyunsaturated fatty acid 5-lipoxygenase (Homo sapiens, UniProt P09917).
T2 sequence (P09917 whole entry): T1 sequence (whole entry)
The experiment is described as §1. Summed up:
as §2

Experiment [3] deals with T3, Prostaglandin E synthase (Homo sapiens) (UniProt O14684).
T3 sequence (whole entry): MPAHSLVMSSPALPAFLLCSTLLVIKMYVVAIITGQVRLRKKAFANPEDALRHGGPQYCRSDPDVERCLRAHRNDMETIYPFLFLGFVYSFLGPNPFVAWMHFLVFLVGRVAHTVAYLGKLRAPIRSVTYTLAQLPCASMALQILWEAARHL
The experiment in a line: (§3) Inhibition of mPGES-1 in interleukin-1 beta-stimulated human A549 cells microsomal membranes assessed as reduction in conversion of PGH2 to PGE2 pre-incubated for 15 mins followed by PGH2 substrate addition measured after 1 min by RP-HPLC method. In kind it is cell-based. Summed up: (§4)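 A549 cells treated with 1 ng/mL IL-1β for 48 h, sonicated, and microsomes isolated at 174000g. Membranes were diluted in 0.1 M potassium phosphate pH 7.4 with 2.5 mM glutathione and given compound or vehicle for 15 min at 4 °C. PGH2 was added and the reaction ran 1 min at 4 °C, then was stopped with FeCl2/citric acid containing 11β-PGE2 internal standard. PGE2 was taken by SPE and measured by RP-HPLC. IC50 by linear interpolation.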

For the next experiment, the target named is T4, Prostaglandin E synthase (Homo sapiens, UniProt O14684).
T4 sequence (O14684 whole entry): T3 sequence (whole entry)
Described as §3. The experiment is classed as cell-based. Summed up:
as §4

Experiment [4] concerns the target T3, Prostaglandin E synthase (Homo sapiens). Kind of experiment: Inhibition of mPGES-1 in interleukin-1 beta-stimulated human A549 cells microsomal membranes up to 10 uM assessed as reduction in conversion of PGH2 to PGE2 pre-incubated for 15 mins followed by PGH2 substrate addition measured after 1 min by RP-HPLC method. In kind it is cell-based. In outline:
as §4

Experiment [5] deals with T1, Polyunsaturated fatty acid 5-lipoxygenase (Homo sapiens). The experiment in a line: Inhibition of human recombinant 5-lipoxygenase expressed in Escherichia coli MV1190 up to 10 uM pre-incubated for 10 mins before arachidonic acid substrate addition and measured after 10 mins by RP-HPLC method. In outline: as §2

The IC50 is the midpoint of a concentration-inhibition curve. As to `COc1cc(O)cc(CCc2ccc(OC)c(O)c2CC=C(C)C)c1`, the inhibition entry in experiment [1] and in experiment [3] was “Dose-dependent effect” each time. Besides, the IC50 in experiment [2] amounted to 400 nM; on Prostaglandin E synthase, 10000 nM.
Take `COc1cc(O)c2c(c1)CCC21C=CC(=O)CC1` (stereo not given): the IC50 in experiment [2] stood at 9300 nM. Also, the inhibition entry in experiment [4] was “inactive”.
Consider `COc1cc(O)c2c(c1)CCC21CCC(O)CC1` (stereo not given), for which the inhibition result in experiment [5] and in experiment [4] was “inactive” throughout.
On to `COc1cc(-c2cc(=O)c3c(O)c(C/C=C(\C)CCC=C(C)C)c(O)cc3o2)ccc1O`, for which the IC50 in experiment [2] was 1300 nM; at Prostaglandin E synthase, 1800 nM.
